Reference: ChEMBL document CHEMBL3352443, “Synthesis of new heterocyclic lupeol derivatives as nitric oxide and pro-inflammatory cytokine inhibitors” (Bioorg Med Chem Lett, 2014)
pIC50: −log10 of the molar value.

tested on: not listed separately; assay: Cytotoxicity against mouse RAW264.7 cells assessed as cell viability at IC50 by MTT assay relative to control; format: cell-based; details: read-out: Activity

| Structure (SMILES) | viability [%] |
| --- | --- |
| C=C(C)[C@@H]1CC[C@]2(C)CC[C@]3(C)[C@H](CC[C@@H]4[C@@]5(C)Cc6c([nH]c7ccc(F)cc67)C(C)(C)[C@@H]5CC[C@]43C)[C@@H]12 | 95.2 |
| C=C(C)[C@@H]1CC[C@]2(C)CC[C@]3(C)[C@H](CC[C@@H]4[C@@]5(C)Cc6c([nH]c7ccc(Br)cc67)C(C)(C)[C@@H]5CC[C@]43C)[C@@H]12 | 91.4 |
| C=C(C)[C@@H]1CC[C@]2(C)CC[C@]3(C)[C@H](CC[C@@H]4[C@@]5(C)CC[C@H](N(O)c6ccccc6)C(C)(C)[C@@H]5CC[C@]43C)[C@@H]12 | 79.3 |
| C=C(C)[C@@H]1CC[C@]2(C)CC[C@]3(C)[C@H](CC[C@@H]4[C@@]5(C)CC[C@H](O)C(C)(C)[C@@H]5CC[C@]43C)[C@@H]12 [LUPEOL] | 87.3 |
| C=C(C)[C@@H]1CC[C@]2(C)CC[C@]3(C)[C@H](CC[C@@H]4[C@@]5(C)CCC(=O)C(C)(C)[C@@H]5CC[C@]43C)[C@@H]12 [LUPENONE] | 89.6 |
| C=C(C)[C@@H]1CC[C@]2(C)CC[C@]3(C)[C@H](CC[C@@H]4[C@@]5(C)CC[C@H](OC(=O)CCC(=O)O)C(C)(C)[C@@H]5CC[C@]43C)[C@@H]12 | 91.3 |
| C=C(C)[C@@H]1CC[C@]2(C)CC[C@]3(C)[C@H](CC[C@@H]4[C@@]5(C)CC/C(=N\O)C(C)(C)[C@@H]5CC[C@]43C)[C@@H]12 | 95.7 |
| C=C(C)[C@@H]1CC[C@]2(C)CC[C@]3(C)[C@H](CC[C@@H]4[C@@]5(C)Cc6c([nH]c7ccc(C)cc67)C(C)(C)[C@@H]5CC[C@]43C)[C@@H]12 | 89.3 |
| C=C(C=O)[C@@H]1CC[C@]2(C)CC[C@]3(C)[C@H](CC[C@@H]4[C@@]5(C)CC[C@H](O)C(C)(C)[C@@H]5CC[C@]43C)[C@@H]12 | 95.2 |
| C=C(C)[C@@H]1CC[C@]2(C)CC[C@]3(C)[C@H](CC[C@@H]4[C@@]5(C)Cc6nccnc6C(C)(C)[C@@H]5CC[C@]43C)[C@@H]12 | 95.2 |

tested on: not listed separately; assay: Cytotoxicity against mouse J774A1 cells assessed as cell viability at IC50 by MTT assay relative to control; format: cell-based, J774.A1; details: read-out: Activity

| Structure (SMILES) | viability [%] |
| --- | --- |
| C=C(C)[C@@H]1CC[C@]2(C)CC[C@]3(C)[C@H](CC[C@@H]4[C@@]5(C)Cc6c([nH]c7ccc(F)cc67)C(C)(C)[C@@H]5CC[C@]43C)[C@@H]12 | 92.1 |
| C=C(C)[C@@H]1CC[C@]2(C)CC[C@]3(C)[C@H](CC[C@@H]4[C@@]5(C)Cc6c([nH]c7ccc(Br)cc67)C(C)(C)[C@@H]5CC[C@]43C)[C@@H]12 | 90.8 |
| C=C(C)[C@@H]1CC[C@]2(C)CC[C@]3(C)[C@H](CC[C@@H]4[C@@]5(C)CC[C@H](N(O)c6ccccc6)C(C)(C)[C@@H]5CC[C@]43C)[C@@H]12 | 82.5 |
| C=C(C)[C@@H]1CC[C@]2(C)CC[C@]3(C)[C@H](CC[C@@H]4[C@@]5(C)CC[C@H](O)C(C)(C)[C@@H]5CC[C@]43C)[C@@H]12 [LUPEOL] | 88.3 |
| C=C(C)[C@@H]1CC[C@]2(C)CC[C@]3(C)[C@H](CC[C@@H]4[C@@]5(C)CCC(=O)C(C)(C)[C@@H]5CC[C@]43C)[C@@H]12 [LUPENONE] | 87.7 |
| C=C(C)[C@@H]1CC[C@]2(C)CC[C@]3(C)[C@H](CC[C@@H]4[C@@]5(C)CC[C@H](OC(=O)CCC(=O)O)C(C)(C)[C@@H]5CC[C@]43C)[C@@H]12 | 90.1 |
| C=C(C)[C@@H]1CC[C@]2(C)CC[C@]3(C)[C@H](CC[C@@H]4[C@@]5(C)CC/C(=N\O)C(C)(C)[C@@H]5CC[C@]43C)[C@@H]12 | 93.6 |
| C=C(C)[C@@H]1CC[C@]2(C)CC[C@]3(C)[C@H](CC[C@@H]4[C@@]5(C)Cc6c([nH]c7ccc(C)cc67)C(C)(C)[C@@H]5CC[C@]43C)[C@@H]12 | 87 |
| C=C(C=O)[C@@H]1CC[C@]2(C)CC[C@]3(C)[C@H](CC[C@@H]4[C@@]5(C)CC[C@H](O)C(C)(C)[C@@H]5CC[C@]43C)[C@@H]12 | 92.1 |
| C=C(C)[C@@H]1CC[C@]2(C)CC[C@]3(C)[C@H](CC[C@@H]4[C@@]5(C)Cc6nccnc6C(C)(C)[C@@H]5CC[C@]43C)[C@@H]12 | 93.3 |

tested on: RAW264.7; assay: Antiinflammatory activity in mouse RAW264.7 cells assessed as inhibition of LPS-induced TNF-alpha production at 20 ug/ml incubated for 1 hr prior to LPS challenge measured after 6 hrs by sandwich ELISA relative to control; format: functional; details: not given
How it was run: (§1)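 Compounds were tested at 20 µg/mL on LPS-stimulated cells. TNF-α and IL-1β released into the medium were quantified with an ELISA kit following the kit protocol and expressed as % inhibition. Data are mean ± SD of three separate experiments, each run in triplicate.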

| Structure (SMILES) | inhibition at 20 µg/mL [%] |
| --- | --- |
| C=C(C)[C@@H]1CC[C@]2(C)CC[C@]3(C)[C@H](CC[C@@H]4[C@@]5(C)Cc6c([nH]c7ccc(Br)cc67)C(C)(C)[C@@H]5CC[C@]43C)[C@@H]12 | 39.2 |

tested on: not listed separately; assay: Antiinflammatory activity in mouse J774A1 cells assessed as inhibition of LPS-induced TNF-alpha production at 20 ug/ml incubated for 1 hr prior to LPS challenge measured after 6 hrs by sandwich ELISA relative to control; format: functional; details: J774.A1; how it was run: as §1

| Structure (SMILES) | inhibition at 20 µg/mL [%] |
| --- | --- |
| C=C(C)[C@@H]1CC[C@]2(C)CC[C@]3(C)[C@H](CC[C@@H]4[C@@]5(C)Cc6c([nH]c7ccc(Br)cc67)C(C)(C)[C@@H]5CC[C@]43C)[C@@H]12 | 31.5 |

tested on: RAW264.7; assay: Antiinflammatory activity in mouse RAW264.7 cells assessed as inhibition of LPS-induced IL-1beta production at 20 ug/ml incubated for 1 hr prior to LPS challenge measured after 12 hrs by sandwich ELISA relative to control; format: functional; details: not given; how it was run: as §1

| Structure (SMILES) | inhibition at 20 µg/mL [%] |
| --- | --- |
| C=C(C)[C@@H]1CC[C@]2(C)CC[C@]3(C)[C@H](CC[C@@H]4[C@@]5(C)Cc6c([nH]c7ccc(Br)cc67)C(C)(C)[C@@H]5CC[C@]43C)[C@@H]12 | 19.7 |

tested on: not listed separately; assay: Antiinflammatory activity in mouse J774A1 cells assessed as inhibition of LPS-induced IL-1beta production at 20 ug/ml incubated for 1 hr prior to LPS challenge measured after 12 hrs by sandwich ELISA relative to control; format: functional; details: J774.A1; how it was run: as §1

| Structure (SMILES) | inhibition at 20 µg/mL [%] |
| --- | --- |
| C=C(C)[C@@H]1CC[C@]2(C)CC[C@]3(C)[C@H](CC[C@@H]4[C@@]5(C)Cc6c([nH]c7ccc(Br)cc67)C(C)(C)[C@@H]5CC[C@]43C)[C@@H]12 | 16.2 |

tested on: RAW264.7; assay: Antiinflammatory activity in mouse RAW264.7 cells assessed as inhibition of LPS-induced NO production incubated for 1 hr prior to LPS challenge measured after 24 hrs by Griess method; format: functional, cell-based; details: not given
How it was run: (§2)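 NO release was measured in LPS-stimulated macrophages, and IC50 values were derived from it. Data are mean ± SD of three separate experiments, each run in triplicate.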

| Structure (SMILES) | pIC50 |
| --- | --- |
| C=C(C)[C@@H]1CC[C@]2(C)CC[C@]3(C)[C@H](CC[C@@H]4[C@@]5(C)Cc6c([nH]c7ccc(F)cc67)C(C)(C)[C@@H]5CC[C@]43C)[C@@H]12 | 4.38 |
| C=C(C)[C@@H]1CC[C@]2(C)CC[C@]3(C)[C@H](CC[C@@H]4[C@@]5(C)Cc6c([nH]c7ccc(Br)cc67)C(C)(C)[C@@H]5CC[C@]43C)[C@@H]12 | 4.62 |
| C=C(C)[C@@H]1CC[C@]2(C)CC[C@]3(C)[C@H](CC[C@@H]4[C@@]5(C)CC[C@H](N(O)c6ccccc6)C(C)(C)[C@@H]5CC[C@]43C)[C@@H]12 | 4.31 |
| C=C(C)[C@@H]1CC[C@]2(C)CC[C@]3(C)[C@H](CC[C@@H]4[C@@]5(C)CC[C@H](O)C(C)(C)[C@@H]5CC[C@]43C)[C@@H]12 [LUPEOL] | 4.43 |
| C=C(C)[C@@H]1CC[C@]2(C)CC[C@]3(C)[C@H](CC[C@@H]4[C@@]5(C)CCC(=O)C(C)(C)[C@@H]5CC[C@]43C)[C@@H]12 [LUPENONE] | 4.41 |
| C=C(C)[C@@H]1CC[C@]2(C)CC[C@]3(C)[C@H](CC[C@@H]4[C@@]5(C)CC[C@H](OC(=O)CCC(=O)O)C(C)(C)[C@@H]5CC[C@]43C)[C@@H]12 | 4.41 |
| C=C(C)[C@@H]1CC[C@]2(C)CC[C@]3(C)[C@H](CC[C@@H]4[C@@]5(C)CC/C(=N\O)C(C)(C)[C@@H]5CC[C@]43C)[C@@H]12 | 4.34 |
| C=C(C)[C@@H]1CC[C@]2(C)CC[C@]3(C)[C@H](CC[C@@H]4[C@@]5(C)Cc6c([nH]c7ccc(C)cc67)C(C)(C)[C@@H]5CC[C@]43C)[C@@H]12 | 4.56 |
| C=C(C=O)[C@@H]1CC[C@]2(C)CC[C@]3(C)[C@H](CC[C@@H]4[C@@]5(C)CC[C@H](O)C(C)(C)[C@@H]5CC[C@]43C)[C@@H]12 | 4.37 |
| C=C(C)[C@@H]1CC[C@]2(C)CC[C@]3(C)[C@H](CC[C@@H]4[C@@]5(C)Cc6nccnc6C(C)(C)[C@@H]5CC[C@]43C)[C@@H]12 | 4.49 |

tested on: not listed separately; assay: Antiinflammatory activity in mouse J774A1 cells assessed as inhibition of LPS-induced NO production incubated for 1 hr prior to LPS challenge measured after 24 hrs by Griess method; format: functional, cell-based; details: J774.A1; how it was run: as §2

| Structure (SMILES) | pIC50 |
| --- | --- |
| C=C(C)[C@@H]1CC[C@]2(C)CC[C@]3(C)[C@H](CC[C@@H]4[C@@]5(C)Cc6c([nH]c7ccc(F)cc67)C(C)(C)[C@@H]5CC[C@]43C)[C@@H]12 | 4.38 |
| C=C(C)[C@@H]1CC[C@]2(C)CC[C@]3(C)[C@H](CC[C@@H]4[C@@]5(C)Cc6c([nH]c7ccc(Br)cc67)C(C)(C)[C@@H]5CC[C@]43C)[C@@H]12 | 4.74 |
| C=C(C)[C@@H]1CC[C@]2(C)CC[C@]3(C)[C@H](CC[C@@H]4[C@@]5(C)CC[C@H](N(O)c6ccccc6)C(C)(C)[C@@H]5CC[C@]43C)[C@@H]12 | 4.32 |
| C=C(C)[C@@H]1CC[C@]2(C)CC[C@]3(C)[C@H](CC[C@@H]4[C@@]5(C)CC[C@H](O)C(C)(C)[C@@H]5CC[C@]43C)[C@@H]12 [LUPEOL] | 4.46 |
| C=C(C)[C@@H]1CC[C@]2(C)CC[C@]3(C)[C@H](CC[C@@H]4[C@@]5(C)CCC(=O)C(C)(C)[C@@H]5CC[C@]43C)[C@@H]12 [LUPENONE] | 4.41 |
| C=C(C)[C@@H]1CC[C@]2(C)CC[C@]3(C)[C@H](CC[C@@H]4[C@@]5(C)CC[C@H](OC(=O)CCC(=O)O)C(C)(C)[C@@H]5CC[C@]43C)[C@@H]12 | 4.41 |
| C=C(C)[C@@H]1CC[C@]2(C)CC[C@]3(C)[C@H](CC[C@@H]4[C@@]5(C)CC/C(=N\O)C(C)(C)[C@@H]5CC[C@]43C)[C@@H]12 | 4.35 |
| C=C(C)[C@@H]1CC[C@]2(C)CC[C@]3(C)[C@H](CC[C@@H]4[C@@]5(C)Cc6c([nH]c7ccc(C)cc67)C(C)(C)[C@@H]5CC[C@]43C)[C@@H]12 | 4.54 |
| C=C(C=O)[C@@H]1CC[C@]2(C)CC[C@]3(C)[C@H](CC[C@@H]4[C@@]5(C)CC[C@H](O)C(C)(C)[C@@H]5CC[C@]43C)[C@@H]12 | 4.43 |
| C=C(C)[C@@H]1CC[C@]2(C)CC[C@]3(C)[C@H](CC[C@@H]4[C@@]5(C)Cc6nccnc6C(C)(C)[C@@H]5CC[C@]43C)[C@@H]12 | 4.49 |
